Test results published in ChEMBL document CHEMBL2021876, “New pyridobenzoxazepine derivatives derived from 5-(4-methylpiperazin-1-yl)-8-chloro-pyrido[2,3-b][1,5]benzoxazepine (JL13): chemical synthesis and pharmacological evaluation” (J Med Chem, 2012).

Experiments:
[1] = target: Serotonin 1a (5-HT1a) receptor/Adrenergic receptor alpha-1 (Rattus norvegicus) (UniProt P15823+P23944+P43140+P19327); assay: In vivo displacement of [3H]8-OH-DPAT from 5HT1A receptor in Sprague-Dawley rat dorsolateral frontal cortex at 13.75 mg/kg, ip qd for 28 days by autoradiography relative to control; type: functional, organism-based; design: dose 13.75 mg/kg
Summary of the method: (§1)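 Male Sprague-Dawley rats (200−225 g, N = 8/group) dosed ip once daily for 28 days, vehicle controls, decapitated; 10 μm frozen coronal sections. Preincubation 1 h RT in 50 mM Tris-HCl pH 7.6, 0.1% ascorbic acid, 4 mM CaCl2, 10 μM pargyline; then 1 h RT with 2.0 nM [3H]8-OH-DPAT. Nonspecific: 1 μM 5-HT. Saturating conditions; binding in fmol/mg tissue, % of control, mean ± SEM.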

Caudate-putamen [2] = assay: In vivo displacement of [3H]8-OH-DPAT from 5HT1A receptor in Sprague-Dawley rat lateral part of caudate putamen at 13.75 mg/kg, ip qd for 28 days by autoradiography relative to control; type: functional; conditions: route intraperitoneal; summary of the method: as §1
Hippocampus = assay: In vivo displacement of [3H]8-OH-DPAT from 5HT1A receptor in Sprague-Dawley rat hippocampus CA1 region at 13.75 mg/kg, ip qd for 28 days by autoradiography relative to control; type: functional; conditions: route intraperitoneal; summary of the method: as §1
Caudate-putamen [3] = assay: In vivo displacement of [3H]Ketanserin from 5HT2A receptor in Sprague-Dawley rat lateral part of caudate putamen at 13.75 mg/kg, ip qd for 28 days by autoradiography relative to control; type: functional; conditions: route intraperitoneal
Summary of the method: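 Rats (male Sprague-Dawley, N = 8/group) given daily ip injections for 28 days versus vehicle. Brain sections preincubated 1 h RT in 50 mM Tris-HCl pH 7.7, then 1 h RT with 3.0 nM [3H]ketanserin plus 1 μM prazosin and 100 nM tetrabenazine. Nonspecific: 1 μM methysergide. Washes 2 × 30 min ice-cold. Readout fmol/mg tissue as % of control, mean ± SEM.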

[4] = Lipophilicity, log K of the compound in IAM-PC-DD2 HPLC column by UV method; type: physicochemical; conditions: artificial membrane
[5] = In vivo displacement of [3H]SCH-23390 from dopamine D1 receptor in Sprague-Dawley rat entorhinal cortex at 13.75 mg/kg, ip qd for 28 days by autoradiography relative to control; type: functional; conditions: route intraperitoneal
Summary of the method: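 Forebrain sections from male Sprague-Dawley rats (N = 8/group) after 28 days of daily ip injections versus vehicle. Incubation 1 h RT in 50 mM Tris-HCl pH 7.4, 120 mM NaCl, 5 mM KCl, 2 mM CaCl2, 1 mM MgCl2 with 1 nM [3H]SCH-23390 and 100 nM ketanserin. Nonspecific: 1 μM cis-flupenthixol. Saturating conditions; fmol/mg tissue, % of control.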

[6] = target: D(2) dopamine receptor (Rattus norvegicus) (UniProt P61169); assay: In vivo displacement of [3H]Nemonapride from dopamine D2 receptor in Sprague-Dawley rat medial-prefrontal cortex at 13.75 mg/kg, ip qd for 28 days by autoradiography relative to control; type: functional, organism-based; design: dose 13.75 mg/kg
Summary of the method: (§2)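 Male Sprague-Dawley rats, N = 8/group, daily ip dosing for 28 days with vehicle controls; cryostat sections (10 μm) preincubated 1 h RT. Incubation 1 h RT in 50 mM Tris-HCl pH 7.4, 120 mM NaCl, 5 mM KCl, 2 mM CaCl2, 1 mM MgCl2 with 1 nM [3H]nemonapride, 0.5 μM DTG, 0.1 μM pindolol. Nonspecific: 10 μM S(−)-sulpiride. Values fmol/mg tissue, % of control.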

[7] = target: D(2) dopamine receptor (Rattus norvegicus) (UniProt P61169); assay: In vivo displacement of [3H]Nemonapride from dopamine D2 receptor in Sprague-Dawley rat nucleus accumbens at 13.75 mg/kg, ip qd for 28 days by autoradiography relative to control; type: functional, organism-based; design: dose 13.75 mg/kg; summary of the method: as §2

Sequence of D(2) dopamine receptor (Rattus norvegicus) (P61169 whole entry): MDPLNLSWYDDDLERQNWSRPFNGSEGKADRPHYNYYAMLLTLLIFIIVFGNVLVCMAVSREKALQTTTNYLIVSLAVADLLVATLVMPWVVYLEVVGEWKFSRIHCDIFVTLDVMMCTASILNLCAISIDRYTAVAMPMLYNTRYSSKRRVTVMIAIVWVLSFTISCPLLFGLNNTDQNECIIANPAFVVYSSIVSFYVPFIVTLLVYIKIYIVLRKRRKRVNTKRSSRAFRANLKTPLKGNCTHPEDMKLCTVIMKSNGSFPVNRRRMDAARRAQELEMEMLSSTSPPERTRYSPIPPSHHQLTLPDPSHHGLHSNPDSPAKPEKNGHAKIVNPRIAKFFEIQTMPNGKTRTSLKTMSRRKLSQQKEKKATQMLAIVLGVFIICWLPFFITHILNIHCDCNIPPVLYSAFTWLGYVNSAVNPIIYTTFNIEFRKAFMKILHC

SMILES: Clc1ccc2c(c1)N=C(N1CCNCC1)c1cccnc1O2
- inhibition [1]: 141%
- inhibition in vivo at 13.75 mg/kg (Caudate-putamen [2]): 95%
- inhibition in vivo at 13.75 mg/kg (Hippocampus): 95%
- inhibition in vivo at 13.75 mg/kg (Caudate-putamen [3]): 107%
- log K [4]: 2.68
- inhibition in vivo at 13.75 mg/kg [5]: 96%
- inhibition [6]: 141%
- inhibition [7]: 140%
